# Test results taken from ChEMBL document CHEMBL1799968, “Dimethyl-diphenyl-propanamide derivatives as nonsteroidal dissociated glucocorticoid receptor agonists” (J Med Chem, 2010).
# Key:
# Glucocorticoid receptor [1] = target: T1, Glucocorticoid receptor (Homo sapiens, UniProt P04150); assay: Displacement of GS-red from GRapha by fluorescence polarization assay
# T1 sequence (P04150 whole entry): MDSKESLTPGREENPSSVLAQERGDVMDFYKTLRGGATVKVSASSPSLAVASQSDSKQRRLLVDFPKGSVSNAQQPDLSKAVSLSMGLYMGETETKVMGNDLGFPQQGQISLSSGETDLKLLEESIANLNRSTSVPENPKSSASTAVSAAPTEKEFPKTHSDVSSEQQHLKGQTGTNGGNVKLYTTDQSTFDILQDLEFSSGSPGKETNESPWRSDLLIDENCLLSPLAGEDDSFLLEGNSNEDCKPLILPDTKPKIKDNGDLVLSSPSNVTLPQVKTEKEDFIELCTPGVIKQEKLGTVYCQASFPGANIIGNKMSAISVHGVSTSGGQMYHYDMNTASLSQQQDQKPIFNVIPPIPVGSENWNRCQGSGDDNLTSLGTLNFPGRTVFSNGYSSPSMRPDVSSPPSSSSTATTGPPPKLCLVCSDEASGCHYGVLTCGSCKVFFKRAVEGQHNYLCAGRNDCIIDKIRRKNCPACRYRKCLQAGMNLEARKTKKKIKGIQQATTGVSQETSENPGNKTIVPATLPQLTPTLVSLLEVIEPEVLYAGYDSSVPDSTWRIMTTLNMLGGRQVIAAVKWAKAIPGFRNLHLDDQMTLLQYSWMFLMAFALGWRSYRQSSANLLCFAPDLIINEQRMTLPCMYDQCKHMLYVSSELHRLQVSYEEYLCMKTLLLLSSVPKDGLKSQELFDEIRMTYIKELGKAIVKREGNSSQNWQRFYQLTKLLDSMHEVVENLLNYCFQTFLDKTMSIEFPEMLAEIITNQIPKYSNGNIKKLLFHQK
# Glucocorticoid receptor [2] = target: T1, Glucocorticoid receptor; assay: Transrepression activity of glucocorticoid receptor in human A549 cells expressing AP-1 assessed as inhibition of PMA-induced AP-1 activity by luciferase reporter gene assay; type: cell-based
# [3] = target: T2, Glucocorticoid receptor (Homo sapiens) (UniProt P04150); assay: Transrepression activity of glucocorticoid receptor in human A549 cells expressing AP-1 assessed as inhibition of PMA-induced AP-1 activity by luciferase reporter gene assay relative to Dexamethasone; type: cell-based
# T2 sequence (whole entry): T1 sequence (P04150 whole entry)
# Procedure, shortened: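 Human A549 lung epithelial cells stably transfected with a 5×AP-1 response element luciferase reporter. AP-1 was induced with PMA (15 ng/mL), and inhibition was read as decreased luciferase.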
# Glucocorticoid receptor [4] = target: T1, Glucocorticoid receptor; assay: Transactivation activity of glucocorticoid receptor ligand binding domain expressed in human NP-1 Hela cells co-expressing GAL4 DNA binding domain by luciferase reporter gene assay; type: cell-based
# Glucocorticoid receptor [5] = target: T1, Glucocorticoid receptor; assay: Transrepression activity of glucocorticoid receptor in human A549 cells assessed as inhibition of IL1beta-stimulated NFkappaB-dependent E-selectin transcription by luciferase reporter gene assay; type: cell-based
# [6] = target: T2, Glucocorticoid receptor (Homo sapiens); assay: Transrepression activity of glucocorticoid receptor in human A549 cells assessed as inhibition of IL1beta-stimulated NFkappaB-dependent E-selectin transcription by luciferase reporter gene assay relative to Dexamethasone; type: cell-based
# [7] = target: T2, Glucocorticoid receptor (Homo sapiens); assay: Transactivation activity of glucocorticoid receptor ligand binding domain expressed in human NP-1 Hela cells co-expressing GAL4 DNA binding domain by luciferase reporter gene assay relative to Dexamethasone; type: cell-based
# Procedure, shortened: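 HeLa NP-1 cells stably carrying a GAL4 DBD–human GR LBD chimera with a GAL4 luciferase reporter. Agonist activity was read as increased luciferase activity.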
# Glucocorticoid receptor [8] = target: T1, Glucocorticoid receptor; assay: Transactivation activity at glucocorticoid receptor in human 13D3/Huh7 cells assessed as induction of tyrosine aminotransferase activity after 24 hrs; type: cell-based, Huh-7
# [9] = target: T2, Glucocorticoid receptor (Homo sapiens); assay: Transactivation activity at glucocorticoid receptor in human 13D3/Huh7 cells assessed as induction of tyrosine aminotransferase activity after 24 hrs relative to Dexamethasone; type: cell-based; settings: Huh-7
# Procedure, shortened: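 Human 13D3/Huh7 hepatoma cells, 20 K/well, were incubated overnight at 37 °C/5% CO2. They were then treated overnight with compounds in assay medium containing 20 μM forskolin. The reaction was stopped with KOH and A340 read. Results are % activation, with EC50 derived.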
# [10] = target: T3, Mineralocorticoid receptor (Homo sapiens, UniProt P08235); assay: Agonist activity at mineralocorticoid receptor in human A549 cells; type: functional, cell-based
# T3 sequence (P08235 whole entry): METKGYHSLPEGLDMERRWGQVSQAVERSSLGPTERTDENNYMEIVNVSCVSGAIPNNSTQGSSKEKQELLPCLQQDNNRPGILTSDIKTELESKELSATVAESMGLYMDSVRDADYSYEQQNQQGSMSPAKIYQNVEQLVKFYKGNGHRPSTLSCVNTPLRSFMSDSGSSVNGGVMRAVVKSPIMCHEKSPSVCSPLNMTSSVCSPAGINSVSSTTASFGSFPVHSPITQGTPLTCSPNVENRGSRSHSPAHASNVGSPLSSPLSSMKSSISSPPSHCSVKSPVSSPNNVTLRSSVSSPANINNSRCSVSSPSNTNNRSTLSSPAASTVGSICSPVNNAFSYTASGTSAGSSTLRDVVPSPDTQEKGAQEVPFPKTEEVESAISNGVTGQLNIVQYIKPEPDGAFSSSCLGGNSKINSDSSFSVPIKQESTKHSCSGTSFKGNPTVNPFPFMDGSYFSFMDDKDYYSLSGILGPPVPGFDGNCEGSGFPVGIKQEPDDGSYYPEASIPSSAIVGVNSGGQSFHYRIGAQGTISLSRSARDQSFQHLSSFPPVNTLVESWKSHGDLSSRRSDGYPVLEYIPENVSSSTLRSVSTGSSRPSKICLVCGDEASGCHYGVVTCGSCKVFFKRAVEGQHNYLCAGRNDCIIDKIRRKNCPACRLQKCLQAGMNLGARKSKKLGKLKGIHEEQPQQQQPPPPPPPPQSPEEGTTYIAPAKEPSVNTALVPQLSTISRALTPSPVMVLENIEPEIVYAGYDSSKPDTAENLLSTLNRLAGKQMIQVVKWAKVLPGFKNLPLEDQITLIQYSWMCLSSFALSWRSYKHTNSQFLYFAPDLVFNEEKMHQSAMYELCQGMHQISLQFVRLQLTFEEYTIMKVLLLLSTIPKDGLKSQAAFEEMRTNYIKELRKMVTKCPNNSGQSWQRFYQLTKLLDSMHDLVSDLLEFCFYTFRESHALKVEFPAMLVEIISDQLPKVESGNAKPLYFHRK
# [11] = Selectivity ratio of Ki of GRapha to Ki of androgen receptor
# [12] = Selectivity ratio of Ki of GRapha to Ki of estrogen receptor alpha
# [13] = Selectivity ratio of Ki of GRapha to Ki of progesterone receptor
SMILES,Ki (Glucocorticoid receptor [1]) [nM],EC50 (Glucocorticoid receptor [2]) [nM],Efficacy [3] [%],EC50 (Glucocorticoid receptor [4]) [nM],EC50 (Glucocorticoid receptor [5]) [nM],Efficacy [6] [%],Efficacy [7] [%],EC50 (Glucocorticoid receptor [8]) [nM],Efficacy [9] [%],EC50 [10] [nM],Ratio Ki [11],Ratio Ki [12],Ratio Ki [13]
CC(C)(C(=O)Nc1nccs1)[C@@H](c1ccccc1)c1ccc(O)c(F)c1,0.7,15.9,79,119,8.6,68,61,36.1,48,> 5000,> 870,> 6800,66
CC(C)(C(=O)Nc1nccs1)[C@@H](c1ccccc1)c1ccc(O)cc1,1.2,40.9,63,372,29.5,52,21,251,21,> 5000,> 870,> 6800,227
CC(C)(C(=O)Nc1nncs1)[C@H]1c2ccccc2Oc2cc(O)ccc21,0.8,7.8,82,85.7,3.5,62,46,91.3,45,> 5000,> 870,> 6800,66

# Now those with a lower Ki (Glucocorticoid receptor [1]), led by results:
Ki (Glucocorticoid receptor [1]) [nM],EC50 (Glucocorticoid receptor [2]) [nM],Efficacy [3] [%],EC50 (Glucocorticoid receptor [4]) [nM],EC50 (Glucocorticoid receptor [5]) [nM],Efficacy [6] [%],Efficacy [7] [%],EC50 (Glucocorticoid receptor [8]) [nM],Efficacy [9] [%],EC50 [10] [nM],Ratio Ki [11],Ratio Ki [12],Ratio Ki [13],SMILES
0.4,40.1,83,115,8.6,71,48,142,29,> 5000,> 870,> 6800,66,CC(C)(C(=O)Nc1nccs1)[C@@H](c1ccccc1)c1ccc(O)c(Br)c1
0.3,17.5,81,60.1,9.3,68,30,27.1,39,> 5000,> 870,> 6800,73,CC(C)(C(=O)Nc1nccs1)[C@H]1c2ccccc2Oc2cc(O)ccc21
